Measured values published in ChEMBL document CHEMBL3124843, “Synthesis, cytostatic, antimicrobial, and anti-HCV activity of 6-substituted 7-(het)aryl-7-deazapurine ribonucleosides” (J Med Chem, 2014).
Active and inactive are the calls of the source. The rule behind the calls is not given here.

Legend:
[1] = Cytotoxicity against human HuH7 cells infected with Hepatitis C virus subtype 2a; type: cell-based, Huh-7
Hepatitis C virus [2] = test: Antiviral activity against Hepatitis C virus subtype 2a infected in human HuH7 cells; type: functional, organism-based, Hepacivirus hominis; details: genotype 2a, Huh-7
[3] = Cytotoxicity against human HuH7 cells infected with Hepatitis C virus subtype 1b; type: cell-based, Huh-7
Hepatitis C virus [4] = test: Antiviral activity against Hepatitis C virus subtype 1b infected in human HuH7 cells; type: functional, organism-based, Hepacivirus hominis; details: genotype 1b, Huh-7
Candida tropicalis = test: Antifungal activity against Candida tropicalis after 48 hrs; type: functional, organism-based
Pichia kudriavzevii = test: Antifungal activity against Candida crusei after 48 hrs; type: functional, organism-based
Candida parapsilosis = test: Antifungal activity against Candida parapsilosis after 48 hrs; type: functional, organism-based
Candida albicans = test: Antifungal activity against Candida albicans after 48 hrs; type: functional, organism-based
Pseudomonas aeruginosa [5] = test: Antibacterial activity against multi-resistant Pseudomonas aeruginosa A/16575 after 24 hrs; type: functional, organism-based
Escherichia coli [6] = test: Antibacterial activity against multi-resistant Escherichia coli C/16702 after 24 hrs; type: functional, organism-based
[7] = tested on: Staphylococcus haemolyticus; test: Antibacterial activity against methicillin-resistant Staphylococcus haemolyticus A/16568 after 24 hrs; type: functional, organism-based
Staphylococcus aureus [8] = test: Antibacterial activity against methicillin-resistant Staphylococcus aureus MRSA 4591 after 24 hrs; type: functional, organism-based
Pseudomonas aeruginosa [9] = test: Antibacterial activity against Pseudomonas aeruginosa CCM 3955 after 24 hrs; type: functional, organism-based
Escherichia coli [10] = test: Antibacterial activity against Escherichia coli CCM 3954 after 24 hrs; type: functional, organism-based
Staphylococcus aureus [11] = test: Antibacterial activity against Staphylococcus aureus CCM 3953 after 24 hrs; type: functional, organism-based
Enterococcus faecalis = test: Antibacterial activity against Enterococcus faecalis CCM 4224 after 24 hrs; type: functional, organism-based
[12] = Antiproliferative activity against human HeLaS3 cells after 72 hrs by XTT assay; type: functional, cell-based; details: HeLa S3, 72 h
Outline: (§1)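 Antiproliferative test on HL-60 promyelocytic leukemia and HeLa S3 cervical carcinoma cells growing in liquid suspension.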

HL-60 = test: Antiproliferative activity against human HL60 cells after 72 hrs by XTT assay; type: functional, cell-based; details: HL-60, 72 h; outline: as §1
HepG2 = test: Antiproliferative activity against human HepG2 cells after 72 hrs by XTT assay; type: functional, cell-based; details: HepG2, 72 h
MRC5 = test: Cytostatic activity against human MRC5 cells after 72 hrs by MTT assay; type: ADME, cell-based; details: MRC5, 72 h
Outline: (§2)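 IC50 is the concentration that cuts cell growth by 50%, read by quantitative metabolic MTT staining after a 3-day treatment. The resistant sublines were made by raising the concentration of the cytotoxic drug step by step. CEM-DNR-bulk (daunorubicin-selected) stably overexpresses mrp-1. K562-TAX (paclitaxel-selected) expresses only mdr-1. HCT116p53−/− carries null p53 alleles. BJ and MRC-5 are nonmalignant fibroblasts.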

BJ = test: Cytostatic activity against human BJ cells after 72 hrs by MTT assay; type: ADME, cell-based; outline: as §2
HCT-116 [13] = test: Cytostatic activity against p53-deficient human HCT116 cells after 72 hrs by MTT assay; type: functional, cell-based; details: HCT-116, 72 h; outline: as §2
HCT-116 [14] = test: Cytostatic activity against human HCT116 cells after 72 hrs by MTT assay; type: functional, cell-based; details: HCT-116, 72 h; outline: as §2
A549 = test: Cytostatic activity against human A549 cells after 72 hrs by MTT assay; type: functional, cell-based; details: A549, 72 h; outline: as §2
K562 [15] = test: Cytostatic activity against paclitaxel-resistant human K562 cells after 72 hrs by MTT assay; type: functional, cell-based; details: K562, 72 h; outline: as §2
K562 [16] = test: Cytostatic activity against human K562 cells after 72 hrs by MTT assay; type: functional, cell-based; details: K562, 72 h; outline: as §2
[17] = Cytostatic activity against human CEM-DNR-bulk cells after 72 hrs by MTT assay; type: functional, cell-based; outline: as §2
CCRF-CEM = test: Cytostatic activity against human CCRF-CEM cells after 72 hrs by MTT assay; type: functional, cell-based; outline: as §2

Row | SMILES | CC50 [1] [µM] | EC50 (Hepatitis C virus [2]) [µM] | CC50 [3] [µM] | EC50 (Hepatitis C virus [4]) [µM] | Activity (Candida tropicalis) | Activity (Pichia kudriavzevii) | Activity (Candida parapsilosis) | Activity (Candida albicans) | Activity (Pseudomonas aeruginosa [5]) | Activity (Escherichia coli [6]) | Activity [7] | Activity (Staphylococcus aureus [8]) | Activity (Pseudomonas aeruginosa [9]) | Activity (Escherichia coli [10]) | Activity (Staphylococcus aureus [11]) | Activity (Enterococcus faecalis) | IC50 [12] [µM] | IC50 (HL-60) [µM] | IC50 (HepG2) [µM] | IC50 (MRC5) [µM] | other results
1 | CN(C)c1ncnc2c1c(-c1ccccc1)cn2[C@@H]1O[C@H](CO)[C@@H](O)[C@H]1O | > 44 | > 44 | > 44 | 26.9 | inactive | inactive | inactive | inactive | inactive | inactive | inactive | inactive | inactive | inactive | inactive | inactive | > 20 | > 20 | > 20 | > 100 | IC50 (BJ): > 100 µM; IC50 (HCT-116 [13]): > 20 µM; IC50 (HCT-116 [14]): > 20 µM; IC50 (A549): > 100 µM; IC50 (K562 [15]): > 20 µM; IC50 (K562 [16]): > 20 µM; IC50 [17]: > 20 µM; IC50 (CCRF-CEM): > 20 µM
2 | Cc1ncnc2c1c(-c1ccco1)cn2[C@@H]1O[C@H](CO)[C@@H](O)[C@H]1O | 43.6 | 0.15 | 6.62 | 0.07 | inactive | inactive | inactive | inactive | inactive | inactive | inactive | inactive | inactive | inactive | inactive | inactive | 1.33 | 0.21 | 0.3 | 0.61 | IC50 (BJ): 0.07 µM; IC50 (HCT-116 [13]): 0.04 µM; IC50 (HCT-116 [14]): 0.04 µM; IC50 (A549): 0.11 µM; IC50 (K562 [15]): 0.11 µM; IC50 (K562 [16]): 0.04 µM; IC50 [17]: 0.07 µM; IC50 (CCRF-CEM): 0.04 µM
3 | CNc1ncnc2c1c(-c1ccoc1)cn2[C@@H]1O[C@H](CO)[C@@H](O)[C@H]1O | > 44 | > 44 | > 44 | 35.9 | inactive | inactive | inactive | inactive | inactive | inactive | inactive | inactive | inactive | inactive | inactive | inactive | > 20 | > 15 | > 20 | > 100 | IC50 (BJ): 96.3 µM; IC50 (HCT-116 [13]): > 20 µM; IC50 (HCT-116 [14]): > 20 µM; IC50 (A549): > 20 µM; IC50 (K562 [15]): > 20 µM; IC50 (K562 [16]): > 20 µM; IC50 [17]: > 20 µM; IC50 (CCRF-CEM): > 20 µM
4 | CNc1ncnc2c1c(-c1ccccc1)cn2[C@@H]1O[C@H](CO)[C@@H](O)[C@H]1O | > 44 | > 44 | > 44 | > 44 | inactive | inactive | inactive | inactive | inactive | inactive | inactive | inactive | inactive | inactive | inactive | inactive | > 20 | > 20 | > 20 | > 100 | IC50 (BJ): > 100 µM; IC50 (HCT-116 [13]): > 100 µM; IC50 (HCT-116 [14]): > 20 µM; IC50 (A549): > 20 µM; IC50 (K562 [15]): > 20 µM; IC50 (K562 [16]): > 20 µM; IC50 [17]: > 20 µM; IC50 (CCRF-CEM): > 20 µM
5 | Nc1nc2c(c(-c3ccco3)cn2[C@@H]2O[C@H](CO)[C@@H](O)[C@H]2O)c(=O)[nH]1 | > 44 | > 44 | > 44 | > 44 | inactive | inactive | inactive | inactive | inactive | inactive | inactive | inactive | inactive | inactive | inactive | inactive | > 20 | > 20 | > 20 | > 100 | IC50 (BJ): > 100 µM; IC50 (HCT-116 [13]): > 20 µM; IC50 (HCT-116 [14]): > 20 µM; IC50 (A549): > 20 µM; IC50 (K562 [15]): > 20 µM; IC50 (K562 [16]): > 20 µM; IC50 [17]: > 20 µM; IC50 (CCRF-CEM): > 20 µM
6 | Cc1nc(N)c2c(-c3cc4ccccc4o3)cn([C@@H]3O[C@H](CO)[C@@H](O)[C@H]3O)c2n1 | 39.1 | 18.2 | 39.2 | 6.14 | inactive | inactive | inactive | inactive | inactive | inactive | inactive | inactive | inactive | inactive | inactive | inactive | > 20 | > 20 | > 20 | 91.8 | IC50 (BJ): > 100 µM; IC50 (HCT-116 [13]): 13.1 µM; IC50 (HCT-116 [14]): > 20 µM; IC50 (A549): > 20 µM; IC50 (K562 [15]): 4.99 µM; IC50 (K562 [16]): 15.7 µM; IC50 [17]: 6.31 µM; IC50 (CCRF-CEM): > 20 µM
7 | CSc1ncnc2c1c(-c1ccsc1)cn2[C@@H]1O[C@H](CO)[C@@H](O)[C@H]1O | > 44 | > 44 | > 44 | 10.9 | inactive | inactive | inactive | inactive | inactive | inactive | inactive | inactive | inactive | inactive | inactive | inactive | > 20 | 4.59 | > 15 | > 100 | IC50 (BJ): 95.8 µM; IC50 (HCT-116 [13]): > 20 µM; IC50 (HCT-116 [14]): > 20 µM; IC50 (A549): > 20 µM; IC50 (K562 [15]): > 20 µM; IC50 (K562 [16]): 0.45 µM; IC50 [17]: > 20 µM; IC50 (CCRF-CEM): > 20 µM
8 | CSc1ncnc2c1c(-c1ccoc1)cn2[C@@H]1O[C@H](CO)[C@@H](O)[C@H]1O | > 44 | > 44 | > 44 | 4.72 | inactive | inactive | inactive | inactive | inactive | inactive | inactive | inactive | inactive | inactive | inactive | inactive | 5.39 | 0.36 | > 15 | > 100 | IC50 (BJ): 98.8 µM; IC50 (HCT-116 [13]): 0.1 µM; IC50 (HCT-116 [14]): 0.04 µM; IC50 (A549): 0.28 µM; IC50 (K562 [15]): 3.25 µM; IC50 (K562 [16]): 0.06 µM; IC50 [17]: > 20 µM; IC50 (CCRF-CEM): 14.2 µM
9 | Cc1nc(N)c2ccn([C@@H]3O[C@H](CO)[C@@H](O)[C@H]3O)c2n1 | > 44 | > 44 | > 44 | > 44 | inactive | inactive | inactive | inactive | inactive | inactive | inactive | inactive | inactive | inactive | inactive | inactive | > 20 | > 20 | > 20 | > 100 | IC50 (BJ): > 100 µM; IC50 (HCT-116 [13]): > 20 µM; IC50 (HCT-116 [14]): > 20 µM; IC50 (A549): > 100 µM; IC50 (K562 [15]): > 20 µM; IC50 (K562 [16]): > 20 µM; IC50 [17]: > 20 µM; IC50 (CCRF-CEM): > 20 µM
